Data from ChEMBL document CHEMBL3272290, “Contragestational agents. 1. Steroidal O-aryloximes” (J Med Chem, 1977).
Activity calls are given as the source filed them. No cut-off for these calls is given here.

Key:
[1] = system: Rattus norvegicus; assay: Antifertility activity in Wistar rat assessed as inhibition of preimplantive gestation by measuring resorptions at 36 mg/kg, po administered in days 9 to 12 of pregnancy measured on day 21; assay type: functional; set-up: scale not given: the % may be the effect or the level left
Procedure, shortened: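 Given orally in sesame oil (0.5 mL per 200 g body weight) to groups of five female Wistar-derived rats on days 9–12 of pregnancy. Outcome scored as percent resorptions.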

[2] = system: Rattus norvegicus; assay: Antifertility activity in Wistar rat assessed as inhibition of preimplantive gestation by measuring resorptions at 50 mg/kg, po administered in days 9 to 12 of pregnancy measured on day 21; assay type: functional; set-up: scale not given: the % may be the effect or the level left
Procedure, shortened: (§1)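 Groups of five pregnant female Wistar-derived rats dosed orally on days 9–12 of pregnancy, in sesame oil at 0.5 mL per 200 g body weight. Read-out was the percentage of resorptions.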

[3] = system: Rattus norvegicus; assay: Antifertility activity in Wistar rat assessed as inhibition of preimplantive gestation by measuring resorptions at 2.5 mg/kg, po administered in days 9 to 12 of pregnancy measured on day 21; assay type: functional; set-up: scale not given: the % may be the effect or the level left; procedure, shortened: as §1
[4] = system: Rattus norvegicus; assay: Antifertility activity in Wistar rat assessed as inhibition of preimplantive gestation by measuring resorptions at 2.5 mg/kg, po administered in day 11 of pregnancy measured on day 21; assay type: functional, organism-based; set-up: dose 2.5 mg/kg
[5] = system: Rattus norvegicus; assay: Androgenic activity in po dosed castrate immature Wistar rat assessed as dose required to produce significant increase in ventral prostate weight administered qd for 7 days; assay type: functional; conditions: Prostate gland, 168 h, read-out: MED
Procedure, shortened: (§2)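 Castrated immature rats dosed orally once a day for 7 days, in sesame oil at 0.2 mL per dose. Read-out was ventral prostate weight. Potency is expressed relative to 17-methyltestosterone. MED is the smallest tested dose giving a significant rise in ventral prostate weight.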

[6] = system: Rattus norvegicus; assay: Androgenic activity in rat at 10 to 100 mg/kg; assay type: functional, organism-based
[7] = system: Oryctolagus cuniculus; assay: Androgenic activity in rabbit at 10 to 100 mg/kg; assay type: functional, organism-based
[8] = system: Oryctolagus cuniculus; assay: Progestational activity in rabbit at 10 to 100 mg/kg; assay type: functional, organism-based
[9] = system: Rattus norvegicus; assay: Antiprogestational activity in rat at 10 to 100 mg/kg; assay type: functional, organism-based
[10] = system: Rattus norvegicus; assay: Antifertility activity in Wistar rat assessed as inhibition of preimplantive gestation by measuring resorptions at 5 mg/kg, po administered in days 1 to 6 of pregnancy measured on day 21; assay type: functional, organism-based; set-up: dose 5 mg/kg
[11] = system: Oryctolagus cuniculus; assay: Toxicity in rabbit assessed as adverse effect at 10 to 100 mg/kg; assay type: organism-based; set-up: dose 10-100 mg/kg; conditions: in vivo
[12] = system: Oryctolagus cuniculus; assay: Antiprogestational activity in rabbit at 10 to 100 mg/kg; assay type: functional, organism-based
[13] = system: Oryctolagus cuniculus; assay: Antiandrogenic activity in rabbit at 10 to 100 mg/kg; assay type: functional, organism-based
[14] = system: Rattus norvegicus; assay: Estrogenic activity in rat at 10 to 100 mg/kg; assay type: functional, organism-based
[15] = system: Rattus norvegicus; assay: Progestational activity in rat at 10 to 100 mg/kg; assay type: functional, organism-based
[16] = system: Rattus norvegicus; assay: Antiestrogenic activity in rat at 10 to 100 mg/kg; assay type: functional, organism-based
[17] = system: Rattus norvegicus; assay: Antiandrogenic activity in rat at 10 to 100 mg/kg; assay type: functional, organism-based
[18] = system: Oryctolagus cuniculus; assay: Estrogenic activity in rabbit at 10 to 100 mg/kg; assay type: functional, organism-based
[19] = system: Oryctolagus cuniculus; assay: Antiestrogenic activity in rabbit at 10 to 100 mg/kg; assay type: functional, organism-based
[20] = system: Rattus norvegicus; assay: Toxicity in rat assessed as adverse effect at 10 to 100 mg/kg; assay type: organism-based; set-up: dose 10-100 mg/kg; conditions: in vivo
[21] = system: Rattus norvegicus; assay: Androgenic activity in castrate immature Wistar rat at 10 mg/kg, po qd for 7 days relative to 17-methyl-testosterone; assay type: functional; procedure, shortened: as §2
[22] = system: Rattus norvegicus; assay: Antifertility activity in Wistar rat assessed as inhibition of preimplantive gestation by measuring resorptions at 10 mg/kg, po administered in days 9 to 12 of pregnancy measured on day 21; assay type: functional; set-up: scale not given: the % may be the effect or the level left; procedure, shortened: as §1
[23] = system: Rattus norvegicus; assay: Androgenic activity in castrate immature Wistar rat at 2.5 mg/kg, po qd for 7 days relative to 17-methyl-testosterone; assay type: functional; procedure, shortened: as §2

`C[C@]12CC/C(=N\Oc3ccc([N+](=O)[O-])cc3)C[C@@H]1CC[C@@H]1[C@@H]2CC[C@]2(C)/C(=N/O)CC[C@@H]12` gave an Activity [1] of 0%.
`C[C@]12CC/C(=N\Oc3ccc([N+](=O)[O-])cc3C(F)(F)F)C[C@@H]1CC[C@@H]1[C@@H]2CC[C@]2(C)[C@@H](O)CC[C@@H]12` gave an Activity [2] of 0%.
With `CC(=O)O[C@H]1CC[C@H]2[C@@H]3CC[C@H]4C/C(=N/Oc5ccc([N+](=O)[O-])cc5)[C@H](Cl)C[C@]4(C)[C@H]3CC[C@]12C` [NISTERIME ACETATE] the Activity [3] was 100%, the inhibition [4] was “Active” and the minimal effective dose [5] was over 90 mg/kg. The Activity [6] was “inactive”, the Activity [7] was “inactive” and the Activity [8] was “inactive”. The Activity [9] was “inactive”, the inhibition [10] was “Active” and the Activity [11] was “Non-toxic”. The Activity [12] was “inactive”, the Activity [13] was “inactive” and the Activity [14] was “inactive”. The Activity [15] was “inactive”, the Activity [16] was “inactive” and the Activity [17] was “inactive”. For the same molecule, the Activity [18] was “inactive”, the Activity [19] was “inactive” and the Activity [20] was “Non-toxic”.
For `C[C@]12CC[C@H]3[C@@H](CCC4=C/C(=N/Oc5ccc([N+](=O)[O-])cc5[N+](=O)[O-])CC[C@@]43C)[C@@H]1CC[C@@H]2O`, the minimal effective dose [5] was 1.5 mg/kg, the Activity [21] was 80% and the Activity [22] was 80.8%.
`CC(=O)O[C@H]1CC[C@H]2[C@@H]3CC[C@H]4C/C(=N/Oc5ccc([N+](=O)[O-])cc5)CC[C@]4(C)[C@H]3CC[C@]12C` was tested, and the Activity [3] was 96.6%, the minimal effective dose [5] was 30 mg/kg and the Activity [23] was 2.5%.
